Results: ChEMBL document CHEMBL1127039, “Nonpeptide angiotensin II antagonists derived from 4H-1,2,4-triazoles and 3H-imidazo[1,2-b][1,2,4]triazoles” (J Med Chem, 1993)

System: Rattus norvegicus
Assay: Time from onset of action until significant (i.e., >= 30%) inhibition of pressor response no longer observed (1 mg/kg intravenous route).
Type: functional
How it was run: (§1)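 Same conscious-rat AII challenge protocol: AII 0.1 μg/kg iv boluses repeated after iv or po dosing, ΔMAP recorded. Duration is the time from onset until inhibition falls below 30% and stays below 30% for two further AII challenges. Averaged over at least two rats.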

| SMILES | Duration |
| --- | --- |
| CCCCc1nnc(SCc2ccc(OC)cc2)n1Cc1ccc(NC(=O)c2ccccc2-c2nn[nH]n2)cc1 | 0.2 h |
| CCCCc1nnc(SCc2ccccc2-c2nn[nH]n2)n1Cc1ccc(-c2ccccc2-c2nn[nH]n2)cc1 | 0.6 h |

System: Rattus norvegicus
Assay: Time from onset of action until significant (i.e., >= 30%) inhibition of pressor response no longer observed (3 mg/kg intravenous route)
Type: functional
How it was run: as §1

| SMILES | Duration |
| --- | --- |
| CCCCc1nnc(SCc2ccc(C)cc2)n1Cc1ccc(NC(=O)c2ccccc2C(=O)O)cc1 | 0.1 h |
| CCCCc1nnc(SCc2ccccc2C)n1Cc1ccc(NC(=O)c2ccccc2C(=O)O)cc1 | 0.5 h |

System: Rattus norvegicus
Assay: Peak inhibition of A II pressor response in conscious normotensive rats after intravenous administration of 1 mg/kg of drug (2 animals treated)
Type: functional
How it was run: (§2)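 Male Sprague-Dawley rats (300–400 g) catheterized under methohexital, recovered overnight, conscious. Compound given iv (saline or NaHCO3/saline/water vehicle) or po, with food withheld for oral dosing. AII 0.1 μg/kg iv bolus given at -45, -30 and -15 min, then at 5–60 min and every 30 min afterwards. Peak percent inhibition of the AII ΔMAP response, averaged over at least two rats.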

| SMILES | inhibition in vivo at 1 mg/kg |
| --- | --- |
| CCCCc1nnc(SCc2ccc(OC)cc2)n1Cc1ccc(NC(=O)c2ccccc2-c2nn[nH]n2)cc1 | 70% |
| CCCCc1nnc(SCc2ccccc2-c2nn[nH]n2)n1Cc1ccc(-c2ccccc2-c2nn[nH]n2)cc1 | 62% |

Target: T1, Type-1 angiotensin II receptor (Oryctolagus cuniculus, UniProt P34976)
T1 sequence (P34976 whole entry): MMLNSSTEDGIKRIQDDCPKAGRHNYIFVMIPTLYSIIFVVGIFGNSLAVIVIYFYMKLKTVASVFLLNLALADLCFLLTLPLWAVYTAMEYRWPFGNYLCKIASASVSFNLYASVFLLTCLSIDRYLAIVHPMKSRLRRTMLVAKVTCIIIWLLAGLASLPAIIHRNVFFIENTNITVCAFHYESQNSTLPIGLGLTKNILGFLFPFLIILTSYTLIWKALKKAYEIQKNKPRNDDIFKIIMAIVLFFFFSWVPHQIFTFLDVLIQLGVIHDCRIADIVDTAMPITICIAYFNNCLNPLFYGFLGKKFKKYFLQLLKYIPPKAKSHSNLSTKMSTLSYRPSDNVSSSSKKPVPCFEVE
Assay: Displacement of [125I]-Sar1-Ile8-A II at the rabbit aorta angiotensin II receptor, type 1
Type: tissue-based
How it was run: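 Rabbit aorta membranes in 50 mM Tris-HCl pH 7.4, 5 mM MgCl2, 0.2 mg/mL bacitracin; 0.2% BSA only in original version. Nonspecific binding with 1 μM unlabeled Sar1Ile8-AII. Filtration, gamma counting. Duplicate tubes, five concentrations; IC50 from nonlinear regression of displacement curves, sometimes averaged over separate assays.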

| IC50 | SMILES |
| --- | --- |
| 170 nM | CCCCc1nn2c(-c3ccccc3)c(C)nc2n1Cc1ccc(-c2ccccc2-c2nnn[nH]2)cc1 |
| 21 nM | CCCCc1nnc(SCc2cccc(OC)c2)n1Cc1ccc(NC(=O)c2ccccc2C(=O)O)cc1 |
| 90 nM | CCCCc1nnc(SCc2ccccc2C(=O)OC)n1Cc1ccc(-c2ccccc2-c2nnn[nH]2)cc1 |
| 120 nM | CCCCc1nnc(SCc2ccc(C(=O)OC)cc2)n1Cc1ccc(-c2ccccc2-c2nn[nH]n2)cc1 |
| 110 nM | CCCCc1nnc(SCc2ccccc2Cl)n1Cc1ccc(-c2ccccc2-c2nnn[nH]2)cc1 |
| 400 nM | CCCCc1nnc(S(C)(=O)=O)n1Cc1ccc(-c2ccccc2-c2nn[nH]n2)cc1 |
| 4800 nM | CCSc1nnc(C(F)(F)F)n1Cc1ccc(NC(=O)c2ccccc2C(=O)O)cc1 |
| 1000 nM | CCCCc1nnc(-c2ccco2)n1Cc1ccc(NC(=O)c2ccccc2C(=O)O)cc1 |
| 30 nM | CCCCc1nnc(SCc2cccc(C(=O)OC)c2)n1Cc1ccc(NC(=O)c2ccccc2C(=O)O)cc1 |
| 63 nM | CCCCc1nnc(OCCc2ccccc2)n1Cc1ccc(-c2ccccc2-c2nnn[nH]2)cc1 |
| 14 nM | CCCCc1nnc(SCc2ccccc2C(=O)OC)n1Cc1ccc(NC(=O)c2ccccc2C(=O)O)cc1 |
| 28 nM | CCCCc1nnc([S+]([O-])Cc2ccc(OC)cc2)n1Cc1ccc(NC(=O)c2ccccc2-c2nn[nH]n2)cc1 (centres undefined) |
| 1600 nM | CCCSc1nnc(-c2ccccc2)n1Cc1ccc(NC(=O)c2ccccc2C(=O)O)cc1 |
| 140 nM | CCCCc1nnc(NCc2ccc(Cl)cc2)n1Cc1ccc(-c2ccccc2-c2nn[nH]n2)cc1 |
| 36 nM | CCCCc1nnc(SCc2ccccc2CO)n1Cc1ccc(-c2ccccc2-c2nn[nH]n2)cc1 |
| 49 nM | CCCCc1nnc(SCc2ccc3ccccc3c2)n1Cc1ccc(NC(=O)c2ccccc2C(=O)O)cc1 |

| IC50 | SMILES |
| --- | --- |
| 70 nM | CCCCc1nnc(SCCc2ccccc2)n1Cc1ccc(NC(=O)c2ccccc2C(=O)O)cc1 |
| 330 nM | CCCCc1nnc(SCC(=O)OC)n1Cc1ccc(NC(=O)c2ccccc2C(=O)O)cc1 |
| 1900 nM | CCSc1nnc(-c2ccccc2)n1Cc1ccc(NC(=O)c2ccccc2C(=O)O)cc1 |
| 5200 nM | CCSc1nnc(COC)n1Cc1ccc(NC(=O)c2ccccc2C(=O)O)cc1 |
| 1700 nM | CCCCc1nnc(-c2cccnc2)n1Cc1ccc(NC(=O)c2ccccc2C(=O)O)cc1 |
| 1000 nM | CCSc1nnc(Cc2ccccc2)n1Cc1ccc(NC(=O)c2ccccc2C(=O)O)cc1 |
| 120 nM | CCCc1nnc(SCc2ccccc2)n1Cc1ccc(NC(=O)c2ccccc2C(=O)O)cc1 |
| 57 nM | CCCCc1nnc(C(=O)NCc2ccccc2)n1Cc1ccc(-c2ccccc2-c2nnn[nH]2)cc1 |
| 6.8 nM | CCCCc1nnc(SCc2ccc(Cl)cc2)n1Cc1ccc(NC(=O)c2ccccc2C(=O)O)cc1 |
| 6.1 nM | CCCCc1nnc(SC(C(=O)OC)c2ccccc2)n1Cc1ccc(NC(=O)c2ccccc2C(=O)O)cc1 (centres undefined) |
| 55 nM | CCCCc1nn2cc(C)nc2n1Cc1ccc(-c2ccccc2-c2nnn[nH]2)cc1 |
| 36 nM | CCCCc1nnc(SCC2CCCCC2)n1Cc1ccc(-c2ccccc2-c2nn[nH]n2)cc1 |
| 300 nM | CCCCc1nnc(SC(CC)C(=O)OC)n1Cc1ccc(NC(=O)c2ccccc2C(=O)O)cc1 (centres undefined) |
| 14 nM | CCCCc1nnc(SCc2ccccc2C)n1Cc1ccc(NC(=O)c2ccccc2C(=O)O)cc1 |
| 72 nM | CCCCc1nnc(SCC(C)C)n1Cc1ccc(-c2ccccc2-c2nn[nH]n2)cc1 |

Second part, the compound before the results:

| SMILES | IC50 |
| --- | --- |
| CCCCc1nnc(SCc2ccc(C(F)(F)F)cc2)n1Cc1ccc(NC(=O)c2ccccc2C(=O)O)cc1 | 42 nM |
| CCCCc1nnc(-c2ccccc2)n1Cc1ccc(NC(=O)c2ccccc2C(=O)O)cc1 | 930 nM |
| CCCCc1nnc(NCc2ccc(OC)cc2)n1Cc1ccc(-c2ccccc2-c2nnn[nH]2)cc1 | 780 nM |
| CCCCc1nnc(-c2ccncc2)n1Cc1ccc(NC(=O)c2ccccc2C(=O)O)cc1 | 1400 nM |
| CCCCc1nn2c(C)c(-c3ccccc3)nc2n1Cc1ccc(-c2ccccc2-c2nnn[nH]2)cc1 | 13 nM |
| CCCCc1nnc(SC(C(=O)O)c2ccccc2)n1Cc1ccc(NC(=O)c2ccccc2C(=O)O)cc1 (centres undefined) | 20 nM |
| CCCCc1nnc([S+]([O-])Cc2ccc(OC)cc2)n1Cc1ccc(-c2ccccc2-c2nnn[nH]2)cc1 (centres undefined) | 50 nM |
| CCCCc1nnc(SCc2cccc(C(=O)O)c2)n1Cc1ccc(NC(=O)c2ccccc2C(=O)O)cc1 | 15 nM |
| CCCCc1nnc(SCc2ccccc2[N+](=O)[O-])n1Cc1ccc(-c2ccccc2-c2nnn[nH]2)cc1 | 130 nM |
| CCCCc1nnc(SCC(=O)NC)n1Cc1ccc(NC(=O)c2ccccc2C(=O)O)cc1 | 720 nM |
| CCCCc1nnc(C(=O)N(C)c2ccccc2)n1Cc1ccc(-c2ccccc2-c2nnn[nH]2)cc1 | 350 nM |
| CCCCc1nnc(SCCc2ccccc2)n1Cc1ccc(-c2ccccc2-c2nnn[nH]2)cc1 | 35 nM |
| CCCCc1nn2c(-c3ccccc3)cnc2n1Cc1ccc(-c2ccccc2-c2nn[nH]n2)cc1 | 220 nM |
| CCCCc1nnc([S+]([O-])Cc2ccc(OC)cc2)n1Cc1ccc(NC(=O)c2ccccc2C(=O)O)cc1 (centres undefined) | 7.4 nM |
| CCCCc1nnc(SCc2cccc(Cl)c2)n1Cc1ccc(NC(=O)c2ccccc2C(=O)O)cc1 | 26 nM |
| CCCCc1nnc(SCc2ccc(OC)cc2)n1Cc1ccc(-c2ccccc2-c2nnn[nH]2)cc1 | 31 nM |
| CCCCc1nnc(S)n1Cc1ccc(-c2ccccc2C(=O)O)cc1 | 860 nM |
| CCCCc1nnc(SCc2ccc(OC)cc2)n1Cc1ccc(NC(=O)c2ccccc2-c2nn[nH]n2)cc1 | 4.1 nM |
| CCCSc1nnc(CSc2ccccc2)n1Cc1ccc(NC(=O)c2ccccc2C(=O)O)cc1 | 1200 nM |
| CCCSc1nnc(C(F)(F)F)n1Cc1ccc(NC(=O)c2ccccc2C(=O)O)cc1 | 2100 nM |
| CCCCc1nnc(SCC(=O)c2ccccc2)n1Cc1ccc(NC(=O)c2ccccc2C(=O)O)cc1 | 190 nM |
| CCCCc1nnc(SCc2ccc(C)cc2)n1Cc1ccc(NC(=O)c2ccccc2C(=O)O)cc1 | 7.6 nM |
| CCCCc1nnc(SCc2ccccc2C#N)n1Cc1ccc(NC(=O)c2ccccc2C(=O)O)cc1 | 60 nM |

| SMILES | IC50 |
| --- | --- |
| CCCCc1nnc(OCc2ccccc2)n1Cc1ccc(-c2ccccc2-c2nn[nH]n2)cc1 | 370 nM |
| CCCCc1nnc(SCc2ccc(C(=O)O)cc2)n1Cc1ccc(-c2ccccc2-c2nnn[nH]2)cc1 | 24 nM |
| CCCCc1nnc(Sc2ccccc2)n1Cc1ccc(NC(=O)c2ccccc2C(=O)O)cc1 | 60 nM |
| CCCSc1nnc(Cc2ccccc2)n1Cc1ccc(NC(=O)c2ccccc2C(=O)O)cc1 | 380 nM |
| CCCCc1nn2cc(CC)nc2n1Cc1ccc(-c2ccccc2-c2nn[nH]n2)cc1 | 55 nM |
| CCCc1nnc(SCc2ccc(Cl)cc2)n1Cc1ccc(-c2ccccc2-c2nn[nH]n2)cc1 | 98 nM |
| CCCCc1nnc([S+]([O-])Cc2ccccc2C(=O)O)n1Cc1ccc(-c2ccccc2-c2nnn[nH]2)cc1 (centres undefined) | 10 nM |
| CCCCc1nnc([S+]([O-])Cc2ccc([N+](=O)[O-])cc2)n1Cc1ccc(-c2ccccc2-c2nnn[nH]2)cc1 (centres undefined) | 8.9 nM |
| CCCCc1nc(Cl)c(CO)n1Cc1ccc(-c2ccccc2C(=O)O)cc1 | 230 nM |
| CCCCc1nnc(SCc2cccc(OC)c2)n1Cc1ccc(-c2ccccc2-c2nn[nH]n2)cc1 | 94 nM |
| CCCCc1nnc(SCc2cccc(C)c2)n1Cc1ccc(NC(=O)c2ccccc2C(=O)O)cc1 | 32 nM |
| CCCCc1nnc(SCc2ccccc2Cl)n1Cc1ccc(NC(=O)c2ccccc2C(=O)O)cc1 | 30 nM |
| CCCCc1nnc(Sc2ccccc2)n1Cc1ccc(-c2ccccc2-c2nn[nH]n2)cc1 | 100 nM |
| CCCCCc1nnc(SCc2ccc(Cl)cc2)n1Cc1ccc(-c2ccccc2-c2nn[nH]n2)cc1 | 94 nM |
| CCCCc1nc2ccccc2n1Cc1ccc(-c2ccccc2-c2nn[nH]n2)cc1 | 96 nM |
| CCCCc1nnc(SC)n1Cc1ccc(-c2ccccc2-c2nnn[nH]2)cc1 | 310 nM |
| CCCCc1nn2c(C)c(C)nc2n1Cc1ccc(-c2ccccc2-c2nn[nH]n2)cc1 | 7.8 nM |
| CCCCc1nnc(SCc2ccccc2-c2nn[nH]n2)n1Cc1ccc(-c2ccccc2-c2nn[nH]n2)cc1 | 1.4 nM |
| CCCCc1nnc(SCc2ccccc2C)n1Cc1ccc(-c2ccccc2-c2nn[nH]n2)cc1 | 17 nM |
| CCCCc1nnc(SCCO)n1Cc1ccc(NC(=O)c2ccccc2C(=O)O)cc1 | 480 nM |
| CCCCc1nc(Cl)c(CC(=O)OC)n1Cc1ccc(NC(=O)c2ccccc2C(=O)O)cc1 | 420 nM |
| CCCSc1nnc(CCCc2ccccc2)n1Cc1ccc(NC(=O)c2ccccc2C(=O)O)cc1 | 320 nM |

System: Rattus norvegicus
Assay: Peak inhibition of A II pressor response in conscious normotensive rats after intravenous administration of 3 mg/kg of drug (2 animals treated)
Type: functional
How it was run: as §2

| SMILES | inhibition in vivo at 3 mg/kg |
| --- | --- |
| CCCCc1nnc(SCc2ccc(C)cc2)n1Cc1ccc(NC(=O)c2ccccc2C(=O)O)cc1 | 50% |
| CCCCc1nnc(SCc2ccccc2C)n1Cc1ccc(NC(=O)c2ccccc2C(=O)O)cc1 | 56% |
